Experimental findings from ChEMBL document CHEMBL1158391, “Synthesis and antileishmanial activity of novel 2,4,6-trisubstituted pyrimidines and 1,3,5-triazines” (Eur J Med Chem, 2009) are described below.

Values after ≈ are worked out from the molar mass of the structure shown. Active and inactive are the calls of the source. The rule behind the calls is not given here.

Data set [1] is described as follows: Cytotoxicity against mouse J774A1 cells after 72 hrs by MTT assay. It counts as cell-based, J774.A1. The essentials: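 J774A.1 cells were kept in RPMI with 10% foetal calf serum and gentamycin. Cells (1×10⁴/well) were exposed to graded concentrations diluted from DMSO stocks for 72 h at 37 °C in humidified CO₂. MTT (5 mg/ml stock in PBS) was added for 2 h, and formazan was dissolved in DMSO and read at 544 nm. CC50 was the concentration giving 50% viability loss versus medium-only cells, estimated by template.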
For orientation: Tetrazolium dyes change colour on reduction, which living cells bring about.

The nature of data set [2]: (§1) Selectivity index, ratio of CC50 for mouse J774A1 cells to IC50 for Leishmania donovani MHOM/IN/80/Dd8 amastigotes. Format: functional, J774.A1. The essentials:
(§2)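 Ratio of J774A.1 CC50 (MTT, 72 h) to IC50 from the luciferase assay on intracellular amastigotes in J774A.1 macrophages (72 h exposure).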

Data set [3] relates to Leishmania donovani. The data set can be described thus: Antileishmanial activity against Leishmania donovani MHOM/IN/80/Dd8 promastigotes at 10 ug/ml after 72 hrs. It counts as functional. The essentials:
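Promastigotes were transfected with firefly luciferase and kept in medium 199 with 10% foetal calf serum, penicillin/streptomycin and G418. Late-log cells (5×10⁵/well) were exposed for 72 h to serial dilutions (1–10 range) in DMSO, with DMSO controls. Luminescence was read with Steady-Glo. % inhibition = (N − n)×100/N, using mean RLU of control (N) and treated (n) wells.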

The test system of data set [4] is Leishmania donovani. Put plainly: Antileishmanial activity against Leishmania donovani MHOM/IN/80/Dd8 amastigotes infected in mouse J774A.1 cells after 72 hrs. It counts as functional, organism-based. The conditions noted are these: MHOM/IN/80/Dd8, J774.A1, 72 h. The method in brief:
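J774A.1 macrophages (1.5×10⁴/well) were cultured in RPMI-1640 with 10% foetal calf serum at 37 °C in CO₂. After 24 h they were infected with stationary-phase luciferase-transfected promastigotes (2.25×10⁵/well), which transform into amastigotes. Test material (0.25–10 range) in complete medium was then applied for 72 h. Steady-Glo luminescence of treated wells was compared with untreated controls.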

Data set [5] deals with Leishmania donovani. Put plainly: Antileishmanial activity against Leishmania donovani MHOM/IN/80/Dd8 promastigotes at […] after 72 hrs. It counts as functional, organism-based.
Data set [6] concerns Leishmania donovani. Put plainly: Antileishmanial activity against Leishmania donovani MHOM/IN/80/Dd8 amastigotes infected in golden hamster at 50 mg/kg, ip administered 5 times per day for 5 days. Format: functional. The method in brief:
(§3)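 Golden hamsters infected with L. donovani MHOM/IN/80/Dd8 were randomized into groups by parasite burden, 4–6 animals per sample. Intraperitoneal dosing began 2 days after biopsy. Post-treatment biopsy was taken on day 7 after the last dose, and amastigotes were counted by Giemsa staining. Percentage inhibition was calculated from actual and initial counts in treated animals and the fold increase in untreated controls.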

The test system of data set [7] is Leishmania donovani. The data set can be described thus: Antileishmanial activity against Leishmania donovani MHOM/IN/80/Dd8 amastigotes infected in golden hamster at 40 mg/kg, ip administered 5 times per day for 5 days. It counts as functional, organism-based. Also noted: dose 40 mg/kg. The method in brief: as §3
In the next data set the test system is J774.A1. The description is as §1. It counts as functional. The method in brief:
as §2

Data set [8] concerns Leishmania donovani. The data set can be described thus: Antileishmanial activity against Leishmania donovani MHOM/IN/80/Dd8 amastigotes infected in golden hamster at 20 mg/kg, ip administered 5 times per day for 5 days. The settings on record: route intraperitoneal. It counts as functional. The essentials:
as §3

Data set [9] has as its system Leishmania donovani. The data set can be described thus: Antileishmanial activity against Leishmania donovani MHOM/IN/80/Dd8 promastigotes at 0.5 ug/ml after 72 hrs. Format: functional.

Usually CC50 stands for the concentration at which the toxic effect on the cells reaches its halfway point. A low value points to harm at low concentration. By IC50 is commonly meant the concentration needed to halve the response being measured. For `CCN(CC)CCNc1nc(NCCN(CC)CC)nc(Nc2nc(SC)cc(-c3ccc(OC)c(OC)c3)n2)n1`, the midpoint of cytotoxicity in [1], the CC50 at 72 h, lay at 42 µg/mL (≈ 71.8 µM). The “Ratio CC50/IC50” value in [2] is 8.6. In addition, the Activity in the data set on Leishmania donovani [3] is 94.7%. The molecule also displayed an IC50 in the data set on Leishmania donovani [4] of 4.88 µg/mL (≈ 8.34 µM).
With `COc1ccc(-c2cc(SC)nc(Nc3nc(NC(C)C)nc(NC(C)C)n3)n2)cc1OC`, in the data set on Leishmania donovani [3], the outcome was inactive.
On to sodium stibogluconate, for which the Activity came out at 40% with Leishmania donovani [5], 48.5% with Leishmania donovani [6] and 92% in the data set with Leishmania donovani [7]. Further, in the data set with J774.A1, the Ratio CC50/IC50 came to 5.53.
Take `COc1ccc(-c2cc(SC)nc(Nc3nc(N4CCN(C)CC4)nc(N4CCN(C)CC4)n3)n2)cc1OC`: the CC50 at 72 h in data set [1] was found to be 36.2 µg/mL (≈ 65.6 µM). Further, the “Ratio CC50/IC50” value in [2] was 40.71. The same molecule returned an Activity in the data set on Leishmania donovani [3] of 99.8%. This molecule also gave an IC50 in the data set on Leishmania donovani [4] of 0.89 µg/mL (≈ 1.61 µM).
As to `COc1cc(-c2cc(SC)nc(Nc3nc(NCCCN4CCOCC4)nc(NCCCN4CCOCC4)n3)n2)cc(OC)c1OC`, the Activity in the data set on Leishmania donovani [3] amounted to 75.2%.
Still for that read-out and setting: for `CCN(CC)CCNc1nc(NCCN(CC)CC)nc(Nc2nc(SC)cc(-c3cc(OC)c(OC)c(OC)c3)n2)n1` the value was “inactive”.
Regarding `COc1ccc(-c2cc(SC)nc(Nc3nc(N4CCCCC4)nc(N4CCCCC4)n3)n2)cc1OC`, in the data set with Leishmania donovani [3], the Activity was 53.8%.
With `COc1ccc(-c2cc(SC)nc(Nc3nc(N4CCOCC4)nc(N4CCOCC4)n3)n2)cc1OC`, the CC50 at 72 h in data set [1] stood at 23.9 µg/mL (≈ 45.3 µM). Moreover, the “Ratio CC50/IC50” value in data set [2] is given as 2.46. This molecule also had an Activity with Leishmania donovani [3] of 90.5%. Besides, the IC50 in the data set on Leishmania donovani [4] is 9.68 µg/mL (≈ 18.4 µM).
On to `COc1cc(-c2cc(NCCN3CCOCC3)nc(N)n2)cc(OC)c1OC`, for which the Activity in the data set on Leishmania donovani [3] is given as 68.5%.
Molecule `COc1cc(-c2cc(N3CCCCC3)nc(N)n2)cc(OC)c1OC` came in with a CC50 at 72 h in [1] of 10.4 µg/mL (≈ 30.3 µM). Moreover, in data set [2], the “Ratio CC50/IC50” value came out at 1.47. Also, the Activity in the data set with Leishmania donovani [3] is 88%. Further, the IC50 with Leishmania donovani [4] is 7.09 µg/mL (≈ 20.6 µM).
With `CCN1CCN(c2nc(Nc3nc(SC)cc(-c4ccc(OC)c(OC)c4)n3)nc(N3CCN(CC)CC3)n2)CC1`, the result in the data set on Leishmania donovani [3] was inactive.
Regarding `CCN(CC)CCNc1cc(-c2cc(OC)c(OC)c(OC)c2)nc(N)n1`, the results for the Activity in the data set with Leishmania donovani [6] (route intraperitoneal) and in the data set with Leishmania donovani [3] were 48.46% and 95.1%, respectively. Also, in data set [1], the CC50 at 72 h amounted to 81.5 µg/mL (≈ 217 µM). In addition, in data set [2], the “Ratio CC50/IC50” value is given as 15.92. In the data set on Leishmania donovani [4], this molecule gave an IC50 of 5.12 µg/mL (≈ 13.6 µM).
In the case of `COc1cc(-c2cc(SC)nc(Nc3nc(NC(C)C)nc(NC(C)C)n3)n2)cc(OC)c1OC`, the midpoint of cytotoxicity in data set [1], the CC50 at 72 h, lay at 1.9 µg/mL (≈ 3.8 µM). Also, the “Ratio CC50/IC50” value in [2] was 1.82. In the data set with Leishmania donovani [3], this molecule showed an Activity of 94.5%. In addition, the IC50 in the data set with Leishmania donovani [4] was 1.04 µg/mL (≈ 2.08 µM).
On to `COc1cc(-c2cc(SC)nc(Nc3nc(NCCN4CCOCC4)nc(NCCN4CCOCC4)n3)n2)cc(OC)c1OC`, for which, in the data set on Leishmania donovani [3], the Activity is listed as 42.5%.
As for `COc1ccc(-c2cc(SC)nc(Nc3nc(NCCN4CCOCC4)nc(NCCN4CCOCC4)n3)n2)cc1OC`, in the data set on Leishmania donovani [3], the outcome was inactive.
Molecule `COc1cc(-c2cc(NCCCN3CCOCC3)nc(N)n2)cc(OC)c1OC` registered an Activity in the data set on Leishmania donovani [3] of 46.9%.
The same measure, in the same setting: to `CCCCNc1nc(NCCCC)nc(Nc2nc(SC)cc(-c3cc(OC)c(OC)c(OC)c3)n2)n1` belongs 75.5%.
For `COc1cc(-c2cc(SC)nc(Nc3nc(N4CCOCC4)nc(N4CCOCC4)n3)n2)cc(OC)c1OC`, it took 10.8 µg/mL (≈ 19.5 µM) to reach half-maximal cytotoxicity in data set [1] (CC50 at 72 h). Moreover, in [2], the “Ratio CC50/IC50” value was found to be 1.54. Moreover, in the data set on Leishmania donovani [3], the Activity stood at 80.8%. In the data set on Leishmania donovani [4], this molecule showed an IC50 of 7.02 µg/mL (≈ 12.6 µM).
For `CCCCNc1cc(-c2cc(OC)c(OC)c(OC)c2)nc(N)n1`, the Activity amounted to 54.1% in the data set with Leishmania donovani [6] (route intraperitoneal) and 84.4% in the data set on Leishmania donovani [3]. Moreover, in data set [1], the CC50 at 72 h is 49.9 µg/mL (≈ 150 µM). Moreover, in data set [2], the “Ratio CC50/IC50” value is recorded as 10. Further, in the data set on Leishmania donovani [4], 4.99 µg/mL (≈ 15 µM) corresponded to half-maximal inhibition (IC50).
`COc1ccc(-c2cc(SC)nc(Nc3nc(NCCCN4CCOCC4)nc(NCCCN4CCOCC4)n3)n2)cc1OC`: the Activity in the data set on Leishmania donovani [3] came out at 35.2%.
Same read-out and setting: for `CCCCNc1nc(NCCCC)nc(Nc2nc(SC)cc(-c3ccc(OC)c(OC)c3)n2)n1` the value was 78.6%.
Regarding `N=C(N)c1ccc(OCCCCCOc2ccc(C(=N)N)cc2)cc1` [PENTAMIDINE], the Activity stood at 84.1% in the data set with Leishmania donovani [8] and 85% with Leishmania donovani [9]. The molecule also returned a CC50 at 72 h in data set [1] of 31.3 µg/mL (≈ 92 µM).
For the molecule `CCCNc1nc(NCCC)nc(Nc2nc(SC)cc(-c3cc(OC)c(OC)c(OC)c3)n2)n1`, the CC50 at 72 h in data set [1] came to 1.46 µg/mL (≈ 2.92 µM). Also, in the data set on Leishmania donovani [3], the Activity is 86.7%.
Regarding `COc1cc(-c2cc(N3CCOCC3)nc(N)n2)cc(OC)c1OC`, in the data set with Leishmania donovani [3], the Activity stood at 43.9%.
Regarding `COc1cc(-c2cc(N3CCN(C)CC3)nc(N)n2)cc(OC)c1OC`, the Activity in the data set with Leishmania donovani [3] is recorded as 63.88%.
As to `COc1cc(-c2cc(SC)nc(Nc3nc(N4CCN(C)CC4)nc(N4CCN(C)CC4)n3)n2)cc(OC)c1OC`, in data set [1], the CC50 at 72 h is 16.5 µg/mL (≈ 28.4 µM). Besides, the “Ratio CC50/IC50” value in data set [2] is recorded as 12.34. This molecule also gave an Activity with Leishmania donovani [3] of 99.5%. In addition, half-maximal inhibition in the data set with Leishmania donovani [4] (IC50) was put at 1.34 µg/mL (≈ 2.3 µM).
The like results for `COc1cc(-c2cc(SC)nc(Nc3nc(NC(C)(C)C)nc(NC(C)(C)C)n3)n2)cc(OC)c1OC` were, in that order, 9.8 µg/mL (≈ 18.5 µM), 3.29, 95.8% and 2.97 µg/mL (≈ 5.62 µM).
Turning to `COc1cc(-c2cc(SC)nc(Nc3nc(N4CCCCC4)nc(N4CCCCC4)n3)n2)cc(OC)c1OC`, the Activity with Leishmania donovani [6] (route intraperitoneal) came out at 56.58%; with Leishmania donovani [3], 90.8%. Further, in data set [1], it took 51.7 µg/mL (≈ 93.5 µM) to reach half-maximal cytotoxicity (CC50 at 72 h). In [2], the “Ratio CC50/IC50” value was found to be 28.7. The molecule also came in with an IC50 in the data set on Leishmania donovani [4] of 1.8 µg/mL (≈ 3.26 µM).
`COc1ccc(-c2cc(SC)nc(Nc3nc(NC(C)(C)C)nc(NC(C)(C)C)n3)n2)cc1OC`: the outcome with Leishmania donovani [3] was inactive.
As for `CCCNc1nc(NCCC)nc(Nc2nc(SC)cc(-c3ccc(OC)c(OC)c3)n2)n1`, the midpoint of cytotoxicity in [1], the CC50 at 72 h, lay at 14.3 µg/mL (≈ 30.5 µM). For the same molecule, in data set [2], the “Ratio CC50/IC50” value came to 6.31. This molecule gave an Activity in the data set on Leishmania donovani [3] of 85.6%. The molecule further registered an IC50 in the data set on Leishmania donovani [4] of 2.27 µg/mL (≈ 4.82 µM).
The like results for `CCN1CCN(c2nc(Nc3nc(SC)cc(-c4cc(OC)c(OC)c(OC)c4)n3)nc(N3CCN(CC)CC3)n2)CC1` were, in that order, 27.4 µg/mL (≈ 44.8 µM), 6, 100% and 4.56 µg/mL (≈ 7.47 µM).
